# From ChEMBL document CHEMBL3259553 (J Med Chem, 2014)
# The source made the active and inactive calls. The rule behind the calls is not given here.
# Experiments:
# Rattus norvegicus [1] = assay: Cardiotoxicity in thyroidectomized rat assessed as induction of alpha-MHC hnRNA expression in cardiac myocyte at 5 to 37.5 mg/kg, ip measured after 6 hrs; type: toxicity, organism-based, Heart; set-up: dose 5-37.5 mg/kg, route intraperitoneal; settings: in vivo
# Method in brief: (§1)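 Thyroidectomized rats were dosed intraperitoneally at 5, 20 or 37.5 mg/kg, with 4 rats per group. Vehicle was 4% DMSO, 15% PEG-400 and 81% of 30% HPBCD in phosphate buffer. Cardiac α-MHC hnRNA, in arbitrary units, and plasma concentration were measured 6 h after dosing. Comparators were untreated thyroidectomized rats and euthyroid rats.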
# [2] = Plasma concentration in thyroidectomized rat at 37.5 mg/kg, ip measured after 6 hrs; type: ADME, organism-based; set-up: dose 37.5 mg/kg, route intraperitoneal; method in brief: as §1
# [3] = Plasma concentration in thyroidectomized rat at 5 mg/kg, ip measured after 6 hrs; type: ADME, organism-based; set-up: dose 5 mg/kg, route intraperitoneal; method in brief: as §1
# hERG (KCNH2) = hERG (KCNH2) (Homo sapiens, UniProt Q12809); assay: Inhibition of human ERG
# Method in brief: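 hERG channel blockade was expressed as an IC20.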
# Cytochrome P450 3A5 = Cytochrome P450 3A5 (Homo sapiens, UniProt P20815); assay: Inhibition of CYP3A5 (unknown origin); type: ADME
# Cytochrome P450 2C19 = Cytochrome P450 2C19 (Homo sapiens, UniProt P33261); assay: Inhibition of CYP2C19 (unknown origin); type: ADME
# Method in brief: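 Time-dependent inhibition of the same enzyme was also assessed, with and without NADPH.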
# Caco-2 [4] = assay: Permeability from apical to basolateral side of human Caco2 cells; type: ADME, cell-based
# [5] = AUC in rat at 5 mg/kg, iv; type: ADME, organism-based; set-up: dose 5 mg/kg, route intravenous; settings: plasma
# [6] = Clearance in rat at 5 mg/kg, iv; type: ADME, organism-based; set-up: dose 5 mg/kg, route intravenous; settings: in vivo
# Method in brief: (§2)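 Rat pharmacokinetics after a 5 mg/kg dose given iv, or given orally as a suspension. Values are means with SD from N = 3 rats.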
# [7] = Volume of distribution at steady state in rat at 5 mg/kg, iv; type: ADME, organism-based; set-up: dose 5 mg/kg, route intravenous; settings: in vivo, read-out: Vdss
# Method in brief: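 Rats, N = 3, dosed iv at 5 mg/kg in parallel with a 5 mg/kg oral suspension. Pharmacokinetic parameters are mean values with SD.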
# [8] = AUC in rat at 5 mg/kg, po; type: ADME, organism-based; set-up: dose 5 mg/kg, route oral; settings: plasma
# [9] = Tmax in rat at 5 mg/kg, po; type: ADME, organism-based; set-up: dose 5 mg/kg, route oral; settings: in vivo; method in brief: as §2
# Rattus norvegicus [10] = assay: Cmax in rat at 5 mg/kg, po; type: ADME, organism-based; set-up: dose 5 mg/kg, route oral; settings: in vivo; method in brief: as §2
# [11] = Half life in rat at 5 mg/kg, po; type: ADME, organism-based; set-up: dose 5 mg/kg, route oral; settings: in vivo; method in brief: as §2
# [12] = Oral bioavailability in rat at 5 mg/kg; type: ADME, organism-based; settings: in vivo; method in brief: as §2
# Mus musculus [13] = assay: Antidyslipidemic activity in diet-induced obese C57Bl/6J mouse model assessed as reduction in cholesterol level at 0.3 to 10 mg/kg, po administered daily for 23 days; type: functional, organism-based
# Method in brief: (§3)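 C57Bl/6J mice aged six weeks were fed a high fat diet for 34 weeks. Body weight and food intake were monitored. BMD and body composition were assessed on day 22, and laboratory assessments were made at study end.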
# Mus musculus [14] = assay: Antidyslipidemic activity in diet-induced obese C57Bl/6J mouse model assessed as reduction in liver size at 0.3 to 10 mg/kg, po administered daily for 23 days; type: functional, organism-based; method in brief: as §3
# Mus musculus [15] = assay: Antidyslipidemic activity in diet-induced obese C57Bl/6J mouse model assessed as reduction in liver triglycerides at 0.3 to 10 mg/kg, po administered daily for 23 days; type: functional, organism-based; method in brief: as §3
# Mus musculus [16] = assay: Toxicity in diet-induced obese C57Bl/6J mouse model assessed as effect on bone mineral density at 0.3 to 10 mg/kg, po administered daily for 23 days; type: organism-based; set-up: dose 0.3-10 mg/kg, route oral; settings: in vivo; method in brief: as §3
# Mus musculus [17] = assay: Toxicity in diet-induced obese C57Bl/6J mouse model assessed as effect on heart size at 0.3 to 10 mg/kg, po administered daily for 23 days; type: organism-based; set-up: dose 0.3-10 mg/kg, route oral; settings: in vivo; method in brief: as §3
# Mus musculus [18] = assay: Toxicity in diet-induced obese C57Bl/6J mouse model assessed as effect on kidney size at 0.3 to 10 mg/kg, po administered daily for 23 days; type: organism-based; set-up: dose 0.3-10 mg/kg, route oral; settings: in vivo; method in brief: as §3
# Rattus norvegicus [19] = organism: Rattus norvegicus; assay: Antidyslipidemic activity in hypercholesterolemic rat model assessed as reduction in non-HDL-C level; type: functional, organism-based
# Rattus norvegicus [20] = organism: Rattus norvegicus; assay: Antidyslipidemic activity in hypercholesterolemic rat model assessed as reduction in liver triglycerides; type: functional, organism-based
# Oryctolagus cuniculus [21] = organism: Oryctolagus cuniculus; assay: Antidyslipidemic activity in hypercholesterolemic rabbit model assessed as reduction in non-HDL-C level; type: functional, organism-based
# Oryctolagus cuniculus [22] = organism: Oryctolagus cuniculus; assay: Antidyslipidemic activity in hypercholesterolemic rabbit model assessed as reduction in liver triglycerides; type: functional, organism-based
# Oryctolagus cuniculus [23] = organism: Oryctolagus cuniculus; assay: Toxicity in hypercholesterolemic rabbit model assessed as effect on TSH level; type: organism-based; settings: in vivo
# Oryctolagus cuniculus [24] = assay: Antidyslipidemic activity in hypercholesterolemic rabbit model assessed as reduction in lipid level in coadministered with atorvastatin; type: functional, organism-based
# Mus musculus [25] = organism: Mus musculus; assay: Antidyslipidemic activity in diet-induced obese C57Bl/6J mouse model assessed as lowering glucose level to near normal level; type: functional, organism-based
# Homo sapiens [26] = assay: Toxicity in healthy human with mildly elevated LDL-C level assessed as adverse events at 5 to 200 mg, po qd for 2 weeks by multiple ascending dose study; type: organism-based; settings: in vivo, 336 h
# Method in brief: (§4)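 Multiple ascending dose study lasting 2 weeks, run after a single ascending dose study. Healthy subjects with LDL-C >110 mg/dL took oral doses once daily from 5 to 200 mg. Safety, thyroid axis measures (free T4, free T3, TSH), heart rate, QT and liver enzymes were monitored. Lipid changes were compared with placebo.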
# Homo sapiens [27] = assay: Toxicity in healthy human with mildly elevated LDL-C level assessed as central thyroid axis dysfunction at 5 to 200 mg, po qd for 2 weeks by multiple ascending dose study; type: organism-based; settings: in vivo, 336 h; method in brief: as §4
# Homo sapiens [28] = assay: Toxicity in healthy human with mildly elevated LDL-C level assessed as effect on heart rate at 5 to 200 mg, po qd for 2 weeks by multiple ascending dose study; type: organism-based; settings: in vivo, 336 h
# Method in brief: (§5)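 Multiple ascending dose study after single ascending dose study. Healthy subjects with LDL-C >110 mg/dL received once daily oral doses of 5 to 200 mg for 2 weeks. Safety and tolerability were assessed, covering QT interval, heart rate, vital signs and liver enzymes.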
# Homo sapiens [29] = assay: Toxicity in healthy human with mildly elevated LDL-C level assessed as effect on vital signs at 5 to 200 mg, po qd for 2 weeks by multiple ascending dose study; type: organism-based; settings: in vivo, 336 h; method in brief: as §5
# Homo sapiens [30] = assay: Toxicity in healthy human with mildly elevated LDL-C level assessed as effect on effect on liver enzymes at 5 to 200 mg, po qd for 2 weeks by multiple ascending dose study; type: organism-based; settings: in vivo, 336 h; method in brief: as §5
# Homo sapiens [31] = assay: Toxicity in healthy human with mildly elevated LDL-C level assessed as reversible reduction in free T4 level at 200 mg, po qd for 2 weeks; type: organism-based; set-up: scale not given: the % may be the effect or the level left; settings: in vivo, 336 h
# Method in brief: (§6)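 Healthy subjects with LDL-C >110 mg/dL received once daily oral doses for 2 weeks in a multiple ascending dose study. Free T3, free T4 and TSH were compared with placebo.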
# Homo sapiens [32] = assay: Toxicity in healthy human with mildly elevated LDL-C level assessed as reversible reduction in free T4 level at 100 mg, po qd for 2 weeks; type: organism-based; set-up: scale not given: the % may be the effect or the level left; settings: in vivo, 336 h; method in brief: as §6
# Homo sapiens [33] = assay: Toxicity in healthy human with mildly elevated LDL-C level assessed as effect on free T3 level at 100 to 200 mg, po qd for 2 weeks; type: organism-based; settings: in vivo, 336 h; method in brief: as §6
# Homo sapiens [34] = assay: Antidyslipidemic activity in healthy human with mildly elevated LDL-C level assessed as reduction in LDL-C at 50 to 200 mg, po qd for 2 weeks by multiple ascending dose study relative to placebo control; type: functional; set-up: scale not given: the % may be the effect or the level left; method in brief: as §4
# Caco-2 [35] = assay: Permeability from basolateral to apical side of human Caco2 cells; type: ADME, cell-based
# [36] = Plasma concentration in thyroidectomized rat at 20 mg/kg, ip measured after 6 hrs; type: ADME, organism-based; set-up: dose 20 mg/kg, route intraperitoneal; method in brief: as §1
# [37] = Solubility of the compound at pH 7.04; settings: buffer
# Sequence of Cytochrome P450 2C19 (P33261 whole entry): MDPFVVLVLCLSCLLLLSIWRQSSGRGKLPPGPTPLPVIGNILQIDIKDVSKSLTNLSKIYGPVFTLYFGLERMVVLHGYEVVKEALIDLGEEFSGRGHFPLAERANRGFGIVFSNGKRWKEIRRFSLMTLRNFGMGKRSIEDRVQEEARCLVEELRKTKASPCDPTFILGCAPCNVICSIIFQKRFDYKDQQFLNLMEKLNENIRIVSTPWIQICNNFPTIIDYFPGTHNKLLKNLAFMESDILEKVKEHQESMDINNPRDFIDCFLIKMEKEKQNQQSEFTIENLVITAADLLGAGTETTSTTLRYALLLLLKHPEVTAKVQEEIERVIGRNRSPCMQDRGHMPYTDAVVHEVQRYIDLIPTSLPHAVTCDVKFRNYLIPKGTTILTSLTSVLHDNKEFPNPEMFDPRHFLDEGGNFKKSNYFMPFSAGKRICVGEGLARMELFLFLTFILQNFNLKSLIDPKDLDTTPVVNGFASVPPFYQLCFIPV
# Sequence of Cytochrome P450 3A5 (P20815 whole entry): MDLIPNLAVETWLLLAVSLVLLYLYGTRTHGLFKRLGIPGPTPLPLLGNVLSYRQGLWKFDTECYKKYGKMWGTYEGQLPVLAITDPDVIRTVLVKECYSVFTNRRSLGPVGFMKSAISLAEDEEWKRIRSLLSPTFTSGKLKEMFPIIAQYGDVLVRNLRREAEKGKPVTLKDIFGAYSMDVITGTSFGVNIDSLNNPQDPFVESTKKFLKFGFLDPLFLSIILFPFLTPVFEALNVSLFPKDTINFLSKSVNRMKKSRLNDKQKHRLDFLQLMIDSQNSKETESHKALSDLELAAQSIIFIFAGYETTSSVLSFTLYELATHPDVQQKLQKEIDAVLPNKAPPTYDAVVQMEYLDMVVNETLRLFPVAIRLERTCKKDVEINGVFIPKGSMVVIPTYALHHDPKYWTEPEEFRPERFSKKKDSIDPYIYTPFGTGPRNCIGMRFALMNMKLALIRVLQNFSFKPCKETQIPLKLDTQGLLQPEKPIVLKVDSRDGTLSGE
# Sequence of hERG (KCNH2) (Q12809 whole entry): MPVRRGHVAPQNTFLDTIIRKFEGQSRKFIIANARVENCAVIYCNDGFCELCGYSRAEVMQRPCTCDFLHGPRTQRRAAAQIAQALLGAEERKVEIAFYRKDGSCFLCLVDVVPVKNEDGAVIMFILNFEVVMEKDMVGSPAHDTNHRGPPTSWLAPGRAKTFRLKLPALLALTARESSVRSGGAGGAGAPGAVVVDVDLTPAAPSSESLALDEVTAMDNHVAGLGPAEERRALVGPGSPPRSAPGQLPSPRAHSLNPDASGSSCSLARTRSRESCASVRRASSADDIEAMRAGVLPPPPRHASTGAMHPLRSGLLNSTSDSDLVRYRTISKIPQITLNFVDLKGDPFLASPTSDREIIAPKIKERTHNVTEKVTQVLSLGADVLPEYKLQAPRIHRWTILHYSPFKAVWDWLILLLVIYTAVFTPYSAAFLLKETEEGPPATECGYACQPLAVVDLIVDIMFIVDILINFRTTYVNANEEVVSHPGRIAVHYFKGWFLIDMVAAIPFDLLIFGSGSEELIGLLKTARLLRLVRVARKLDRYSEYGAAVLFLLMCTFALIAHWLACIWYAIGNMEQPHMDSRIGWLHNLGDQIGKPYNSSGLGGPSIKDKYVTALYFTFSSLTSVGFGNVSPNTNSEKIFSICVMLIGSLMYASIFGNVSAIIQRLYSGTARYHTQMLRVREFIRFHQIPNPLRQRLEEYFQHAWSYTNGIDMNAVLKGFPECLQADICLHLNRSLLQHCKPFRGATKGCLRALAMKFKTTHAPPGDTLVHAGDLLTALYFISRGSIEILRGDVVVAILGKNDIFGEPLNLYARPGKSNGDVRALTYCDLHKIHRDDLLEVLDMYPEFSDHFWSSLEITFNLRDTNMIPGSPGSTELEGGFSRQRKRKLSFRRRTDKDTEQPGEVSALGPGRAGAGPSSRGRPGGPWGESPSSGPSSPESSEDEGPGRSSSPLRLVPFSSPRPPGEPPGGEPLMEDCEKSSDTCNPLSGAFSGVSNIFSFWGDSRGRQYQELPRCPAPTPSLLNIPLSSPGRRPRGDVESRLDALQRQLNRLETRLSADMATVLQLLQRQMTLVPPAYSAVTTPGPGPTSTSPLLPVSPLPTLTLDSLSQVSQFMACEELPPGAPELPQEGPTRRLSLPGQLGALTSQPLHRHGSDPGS
smiles,measurement,setting,value
CC(C)c1cc(Oc2c(Cl)cc(-n3nc(C#N)c(=O)[nH]c3=O)cc2Cl)n[nH]c1=O [RESMETIROM],Activity,Rattus norvegicus [1],Non-toxic
same,concentration at 6 h,[2],94 µM
same,concentration at 6 h,[3],15.4 µM
same,IC20,hERG (KCNH2),30 µM
same,IC50,Cytochrome P450 3A5,> 50 µM
same,IC50,Cytochrome P450 2C19,> 50 µM
same,permeability,Caco-2 [4],1.37 ×10⁻⁶ cm/s
same,AUC,[5],38100 ng·h/mL
same,clearance,[6],2.35 mL/min/kg
same,Vd,[7],0.422 L/kg
same,AUC,[8],17400 ng·h/mL
same,Tmax,[9],6 h
same,Cmax,Rattus norvegicus [10],1710 ng/mL
same,half-life,[11],4.08 h
same,bioavailability,[12],45%
same,Activity,Mus musculus [13],Active
same,Activity,Mus musculus [14],Active
same,Activity,Mus musculus [15],Active
same,Activity,Mus musculus [16],Non-toxic
same,Activity,Mus musculus [17],Non-toxic
same,Activity,Mus musculus [18],Non-toxic
same,Activity,Rattus norvegicus [19],Active
same,Activity,Rattus norvegicus [20],Active
same,Activity,Oryctolagus cuniculus [21],Active
same,Activity,Oryctolagus cuniculus [22],Active
same,Activity,Oryctolagus cuniculus [23],Non-toxic
same,Activity,Oryctolagus cuniculus [24],Active
same,Activity,Mus musculus [25],Active
same,Activity,Homo sapiens [26],Non-toxic
same,Activity,Homo sapiens [27],Non-toxic
same,Activity,Homo sapiens [28],Non-toxic
same,Activity,Homo sapiens [29],Non-toxic
same,Activity,Homo sapiens [30],Non-toxic
same,Activity,Homo sapiens [31],20%
same,Activity,Homo sapiens [32],10%
same,Activity,Homo sapiens [33],Non-toxic
same,Activity,Homo sapiens [34],<=30%
same,permeability,Caco-2 [35],permeable
same,concentration at 6 h,[36],57 µM
same,solubility,[37],1 µM
